These results are taken from ChEMBL document CHEMBL4219031, “Identification and Characterization of Von Hippel-Lindau-Recruiting Proteolysis Targeting Chimeras (PROTACs) of TANK-Binding Kinase 1” (J Med Chem, 2018).

Molecules are shown by their SMILES. Activity calls are given as the source filed them. No cut-off for these calls is given here.

Experiment [1] addresses T1, von Hippel-Lindau disease tumor suppressor/Serine/threonine-protein kinase TBK1 (Homo sapiens, UniProt Q9UHD2+P40337). The experiment is described as follows: Induction of VHL-mediated TBK1 degradation in human Panc02.13 cells assessed as decrease in Poly(I:C)-induced in IRF3 phosphorylation at 100 nM preincubated for 16 hrs followed by Poly I:C addition measured after 3 hrs by Western blot method. It is filed as cell-based. The procedure, abridged:
(§1)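 Panc02.13 cells grown in RPMI-1640 with 15% FBS and 10 units/mL human recombinant insulin, exposed to compound for 16 h. For phospho-IRF3 read-out, TLR3 agonist Poly I:C added for the final 3 h. Cells lysed in RIPA buffer with protease/phosphatase inhibitors, lysates clarified at 16,000g, run on SDS-PAGE and immunoblotted for TBK1, pIRF3 and GAPDH.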
Target sequence in this assay (P40337 whole entry, looked up, one chain of several): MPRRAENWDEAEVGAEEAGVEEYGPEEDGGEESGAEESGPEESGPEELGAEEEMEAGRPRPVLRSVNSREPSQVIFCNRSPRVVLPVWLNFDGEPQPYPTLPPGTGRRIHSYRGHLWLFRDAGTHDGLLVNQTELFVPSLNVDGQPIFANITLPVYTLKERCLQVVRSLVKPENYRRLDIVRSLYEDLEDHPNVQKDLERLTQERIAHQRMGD

A further experiment relates to NCI-H23. Kind of experiment: Antiproliferative activity against human H23 cells harboring K-Ras mutant at 10 uM after 72 hrs by CellTiter-Glo assay. It is filed as functional, cell-based. The procedure, abridged: (§2)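 Lung cancer lines seeded at 5000 cells/well; after 24 h, compound added as 3-fold dilutions (10 μM top final concentration, 0.1% DMSO final). Incubated 72 h, then viability read by CellTiter-Glo luminescence.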
In general terms: In ATP-based viability assays light output follows the ATP content of the culture.

The target of experiment [2] is T1, von Hippel-Lindau disease tumor suppressor/Serine/threonine-protein kinase TBK1. The experiment is described as follows: Induction of VHL-mediated TBK1 degradation in human Panc02.13 cells at 100 nM after 16 hrs in presence of (2S,4R)-1-((S)-2-acetamido-3,3-dimethylbutanoyl)-4-hydroxy-N-(4-(4-methylthiazol-5-yl)benzyl)pyrrolidine-2-carboxamide by Western blot method. In kind it is cell-based. An outline of the steps: as §1
Target sequence in this assay (P40337 whole entry, looked up, one chain of several): as above

For experiment [3] the target is unchanged. Kind of experiment: Induction of VHL-mediated TBK1 degradation in human Panc02.13 cells after 16 hrs by Western blot method. It is filed as cell-based. The procedure, abridged: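 For phospho-IRF3 read-out, TLR3 agonist Poly I:C added for the final 3 h. Cells lysed in RIPA buffer with protease/phosphatase inhibitors, lysates clarified at 16,000g, run on SDS-PAGE and immunoblotted for TBK1, pIRF3 and GAPDH.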
Target sequence in this assay (P40337 whole entry, one chain of several): as the sequence (P40337 whole entry, looked up, one chain of several) above

Experiment [4] has as its target von Hippel-Lindau disease tumor suppressor/Inhibitor of nuclear factor kappa-B kinase subunit epsilon (Homo sapiens) (UniProt Q14164+P40337). Kind of experiment: Induction of VHL-mediated IKKepsilon degradation in human Panc02.13 cells up to 3 uM after 16 hrs by Western blot method. In kind it is cell-based.
The target in experiment [5] is T1, von Hippel-Lindau disease tumor suppressor/Serine/threonine-protein kinase TBK1. The experiment is described as follows: Induction of VHL-mediated TBK1 degradation in human H23 cells harboring K-Ras mutant at 100 to 300 nM after 16 hrs by Western blot method. In kind it is cell-based.
Target sequence in this assay (P40337 whole entry, looked up, one chain of several): as above
Experiment [6] has the same target. The experiment is described as follows: Induction of VHL-mediated TBK1 degradation in human Panc02.13 cells at 100 nM after 16 hrs in presence of proteosome inhibitor carfilzomib by Western blot method. It is filed as cell-based. An outline of the steps: as §1
Target sequence in this assay (P40337 whole entry, looked up, one chain of several): as above
Background: In western blotting, separated proteins are transferred to a membrane and probed.

The subject of another experiment is A549. Kind of experiment: Antiproliferative activity against human A549 cells harboring K-Ras mutant at 10 uM after 72 hrs by CellTiter-Glo assay. It is filed as functional, cell-based. An outline of the steps: as §2
Experiment [7] addresses T1, von Hippel-Lindau disease tumor suppressor/Serine/threonine-protein kinase TBK1. The experiment is described as follows: Induction of VHL-mediated TBK1 degradation in human Panc02.13 cells after 16 hrs by Western blot method relative to control. It is filed as cell-based. An outline of the steps: as §1
Target sequence in this assay (P40337 whole entry, looked up, one chain of several): as above
A further experiment concerns HCC827. Kind of experiment: Antiproliferative activity against human HCC827 cells harboring wild-type K-Ras at 10 uM after 72 hrs by CellTiter-Glo assay. In kind it is functional, cell-based. An outline of the steps:
as §2

The target in experiment [8] is T1, von Hippel-Lindau disease tumor suppressor/Serine/threonine-protein kinase TBK1. Kind of experiment: Induction of VHL-mediated TBK1 degradation in human A549 cells harboring K-Ras mutant at 100 nM after 16 hrs by Western blot method. It is filed as cell-based.
Target sequence in this assay (P40337 whole entry, looked up, one chain of several): as above
For experiment [9] the target is unchanged. Kind of experiment: Induction of VHL-mediated TBK1 degradation in human Panc02.13 cells at 100 nM after 16 hrs by Western blot method. In kind it is cell-based. The procedure, abridged:
as §1

For another experiment, the species on record is Homo sapiens. Kind of experiment: Antiproliferative activity against human NCI-H2110 cells harboring wild-type K-Ras at 10 uM after 72 hrs by CellTiter-Glo assay. In kind it is functional, cell-based. The procedure, abridged:
as §2

The target of experiment [10] is T1, von Hippel-Lindau disease tumor suppressor/Serine/threonine-protein kinase TBK1. Kind of experiment: Induction of VHL-mediated TBK1 degradation in human HCC827 cells harboring wild-type K-Ras at 100 to 300 nM after 16 hrs by Western blot method. It is filed as cell-based.
For experiment [11], the target named is von Hippel-Lindau disease tumor suppressor/Elongin-C/Elongin-B/HIF1A (Homo sapiens, UniProt P40337+Q15369+Q15370+Q16665). The experiment is described as follows: Inhibition of His-tagged VHL/elongin B/elongin C (unknown origin) interaction with HIF1alpha preincubated for 10 mins followed by fluorescin labelled HIF1alpha peptide addition measured after 2 hrs by fluorescence polarization assay. It is filed as protein-complex assay. The procedure, abridged: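 VHL coexpressed and copurified with Elongin B and C (VCB). Compound preincubated 10 min with VHL in 50 mM Tris pH 7.5, 200 mM NaCl, 2 mM DTT, 1% DMSO. Polarization converted to percent binding against control wells; IC50 from four-parameter fit.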
Chain of von Hippel-Lindau disease tumor suppressor/Elongin-C/Elongin-B/HIF1A (P40337 whole entry, looked up): as the sequence (P40337 whole entry, looked up, one chain of several) above
Chain of von Hippel-Lindau disease tumor suppressor/Elongin-C/Elongin-B/HIF1A (Q15369 whole entry, looked up): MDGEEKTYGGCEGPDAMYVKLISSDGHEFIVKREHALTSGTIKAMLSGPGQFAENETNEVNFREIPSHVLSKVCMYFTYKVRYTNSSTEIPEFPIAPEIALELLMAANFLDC
Chain of von Hippel-Lindau disease tumor suppressor/Elongin-C/Elongin-B/HIF1A (Q15370 whole entry, looked up): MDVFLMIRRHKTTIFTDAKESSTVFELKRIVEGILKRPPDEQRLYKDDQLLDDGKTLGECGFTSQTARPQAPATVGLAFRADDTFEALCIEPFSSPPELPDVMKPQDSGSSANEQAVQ
Chain of von Hippel-Lindau disease tumor suppressor/Elongin-C/Elongin-B/HIF1A (Q16665 whole entry, looked up): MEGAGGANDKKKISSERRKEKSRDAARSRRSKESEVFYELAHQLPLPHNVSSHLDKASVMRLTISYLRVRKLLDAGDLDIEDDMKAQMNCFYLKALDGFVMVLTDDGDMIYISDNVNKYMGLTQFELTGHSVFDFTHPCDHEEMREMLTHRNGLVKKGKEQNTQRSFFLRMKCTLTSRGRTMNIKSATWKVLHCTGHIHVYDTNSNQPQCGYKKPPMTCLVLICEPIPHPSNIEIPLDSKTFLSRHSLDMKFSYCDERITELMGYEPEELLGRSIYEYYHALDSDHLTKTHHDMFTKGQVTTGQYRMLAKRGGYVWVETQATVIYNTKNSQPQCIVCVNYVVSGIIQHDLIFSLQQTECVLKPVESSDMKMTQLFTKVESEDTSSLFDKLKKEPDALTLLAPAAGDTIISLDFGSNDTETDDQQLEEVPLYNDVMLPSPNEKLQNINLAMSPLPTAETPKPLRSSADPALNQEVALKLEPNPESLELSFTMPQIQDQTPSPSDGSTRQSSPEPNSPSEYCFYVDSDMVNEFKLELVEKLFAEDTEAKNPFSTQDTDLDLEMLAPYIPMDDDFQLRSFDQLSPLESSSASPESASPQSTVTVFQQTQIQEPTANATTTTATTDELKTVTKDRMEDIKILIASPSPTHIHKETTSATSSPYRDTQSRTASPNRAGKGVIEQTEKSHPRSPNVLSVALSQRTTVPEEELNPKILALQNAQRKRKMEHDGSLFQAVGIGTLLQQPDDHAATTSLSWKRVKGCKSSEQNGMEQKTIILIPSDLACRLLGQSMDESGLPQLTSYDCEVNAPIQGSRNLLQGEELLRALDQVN
In general terms: Fluorescence polarisation rises when a labelled molecule tumbles more slowly, as on binding a larger partner.

In experiment [12] the target is T1, von Hippel-Lindau disease tumor suppressor/Serine/threonine-protein kinase TBK1. Kind of experiment: Induction of VHL-mediated TBK1 degradation in human H2110 cells harboring wild-type K-Ras at 100 to 300 nM after 16 hrs by Western blot method. In kind it is cell-based.
The target is the same in experiment [13]. Kind of experiment: Induction of VHL-mediated TBK1 degradation in human H1792 cells harboring K-Ras mutant at 100 to 300 nM after 16 hrs by Western blot method. It is filed as cell-based.
The next experiment deals with NCI-H1792. Kind of experiment: Antiproliferative activity against human NCI-H1792 cells harboring K-Ras mutant at 10 uM after 72 hrs by CellTiter-Glo assay. It is filed as functional, cell-based. The procedure, abridged:
as §2

Experiment [14] concerns the target T2, Serine/threonine-protein kinase TBK1 (Homo sapiens, UniProt Q9UHD2).
T2 sequence (Q9UHD2 whole entry): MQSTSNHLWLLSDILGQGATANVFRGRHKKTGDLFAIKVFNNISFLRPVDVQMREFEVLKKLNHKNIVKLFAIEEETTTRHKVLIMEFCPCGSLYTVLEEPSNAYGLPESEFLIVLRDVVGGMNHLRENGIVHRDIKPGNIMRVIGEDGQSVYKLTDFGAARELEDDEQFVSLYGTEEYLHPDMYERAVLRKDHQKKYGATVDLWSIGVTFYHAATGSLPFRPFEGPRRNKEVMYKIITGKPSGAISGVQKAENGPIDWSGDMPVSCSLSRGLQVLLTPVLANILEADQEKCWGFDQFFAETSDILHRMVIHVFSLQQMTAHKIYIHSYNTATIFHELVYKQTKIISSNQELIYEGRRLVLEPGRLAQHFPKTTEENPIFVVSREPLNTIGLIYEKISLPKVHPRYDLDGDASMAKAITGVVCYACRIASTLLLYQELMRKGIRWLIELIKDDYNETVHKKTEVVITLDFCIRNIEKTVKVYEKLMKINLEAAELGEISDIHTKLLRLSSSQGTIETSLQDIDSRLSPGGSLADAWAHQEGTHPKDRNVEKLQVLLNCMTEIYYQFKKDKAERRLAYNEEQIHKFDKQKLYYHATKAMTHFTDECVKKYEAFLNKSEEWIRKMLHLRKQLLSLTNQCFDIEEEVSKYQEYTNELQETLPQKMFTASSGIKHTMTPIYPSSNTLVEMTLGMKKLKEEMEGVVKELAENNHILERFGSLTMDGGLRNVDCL
The experiment is described as follows: Binding affinity to human full length wild-type TBK1 expressed in mammalian expression system.

In experiment [15] the target is T1, von Hippel-Lindau disease tumor suppressor/Serine/threonine-protein kinase TBK1. Kind of experiment: Induction of VHL-mediated TBK1 degradation in human Panc02.13 cells at 0.1 to 1 uM after 16 hrs by Western blot method. It is filed as cell-based. An outline of the steps:
as §1

The target in experiment [16] is T3, Serine/threonine-protein kinase TBK1 (Homo sapiens) (UniProt Q9UHD2).
T3 sequence (whole entry): T2 sequence (Q9UHD2 whole entry)
Kind of experiment: Antagonist activity at TBK1 in human Panc02.13 cells assessed as decrease in Poly(I:C)-induced IRF3 phosphorylation preincubated for 16 hrs followed by Poly I:C addition measured after 3 hrs by Western blot method. In kind it is cell-based. The procedure, abridged: as §1

Experiment [17] has as its target T1, von Hippel-Lindau disease tumor suppressor/Serine/threonine-protein kinase TBK1. Kind of experiment: Induction of VHL-mediated TBK1 degradation in human Panc02.13 cells at 1 uM after 16 hrs by Western blot method. In kind it is cell-based. An outline of the steps: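 Panc02.13 cells grown in RPMI-1640 with 15% FBS and 10 units/mL human recombinant insulin; compound exposure 16 h, with TLR3 agonist Poly I:C added for the final 3 h. Cells lysed in RIPA buffer with protease and phosphatase inhibitors, lysates clarified at 16,000g for 10 min, resolved by SDS-PAGE and immunoblotted for TBK1, with GAPDH as loading control.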

Chain of von Hippel-Lindau disease tumor suppressor/Inhibitor of nuclear factor kappa-B kinase subunit epsilon (Homo sapiens) (P40337 whole entry, looked up): as the sequence (P40337 whole entry, looked up, one chain of several) above
Chain of von Hippel-Lindau disease tumor suppressor/Inhibitor of nuclear factor kappa-B kinase subunit epsilon (Homo sapiens) (Q14164 whole entry, looked up): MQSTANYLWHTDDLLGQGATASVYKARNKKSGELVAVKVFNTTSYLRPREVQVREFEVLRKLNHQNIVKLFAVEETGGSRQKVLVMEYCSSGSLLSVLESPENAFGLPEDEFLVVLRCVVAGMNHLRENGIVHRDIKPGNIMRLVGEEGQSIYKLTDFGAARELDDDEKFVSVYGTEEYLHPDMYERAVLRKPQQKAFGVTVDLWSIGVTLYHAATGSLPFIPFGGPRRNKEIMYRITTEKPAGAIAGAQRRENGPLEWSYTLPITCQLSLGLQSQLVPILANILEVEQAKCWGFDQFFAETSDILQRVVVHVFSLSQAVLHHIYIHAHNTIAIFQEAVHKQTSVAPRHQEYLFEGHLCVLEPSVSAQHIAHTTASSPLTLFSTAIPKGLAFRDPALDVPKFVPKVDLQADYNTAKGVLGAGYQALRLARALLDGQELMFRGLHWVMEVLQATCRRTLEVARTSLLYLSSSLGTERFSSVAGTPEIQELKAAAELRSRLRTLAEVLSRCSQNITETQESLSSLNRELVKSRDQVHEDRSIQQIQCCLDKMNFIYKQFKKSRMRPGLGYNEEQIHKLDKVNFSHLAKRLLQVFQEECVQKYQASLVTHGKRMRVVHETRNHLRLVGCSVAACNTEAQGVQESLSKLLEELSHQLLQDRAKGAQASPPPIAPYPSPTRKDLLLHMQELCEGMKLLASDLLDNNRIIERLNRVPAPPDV

In general, DC50 refers to the midpoint of the concentration-degradation curve. Usually Emax stands for the maximal effect, on the per cent scale that the assay sets. For orientation: IC50 means the concentration at which inhibition is half-maximal. With `Cc1ncsc1-c1ccc(CNC(=O)[C@@H]2C[C@@H](O)CN2C(=O)[C@@H](NC(=O)COCCCOCCCCOCCCOc2ccc(Nc3ncc(Br)c(NCCCN(C)C(=O)C4CCC4)n3)cc2)C(C)(C)C)cc1`, the result in experiment [1], in experiment [5], in experiment [8], in [9], in experiment [10] and in [12] was Active. In addition, in experiment [13], the result was Active. Moreover, the result (with NCI-H23; in experiment [2]; in experiment [4]; in experiment [6]; with A549; in the experiment with HCC827) was inactive. In addition, the outcome in the experiment listed under Homo sapiens and with NCI-H1792 was inactive. This compound also yielded a half-maximal degradation concentration (DC50) in experiment [3] of 9 to 12 nM. This compound returned a maximal effect (Emax) in experiment [7] of 96%. The compound also gave a half-maximal inhibitory concentration (IC50) in experiment [11] of 4900 nM.
In [3], `Cc1ncsc1-c1ccc(CNC(=O)[C@@H]2C[C@@H](O)CN2C(=O)[C@@H](NC(=O)COCCCOCCCCOCCCOc2ccc(Nc3ncc(Br)c(NCCCN(C)C(=O)C4CCC4)n3)cc2)C(C)C)cc1` had a DC50 of 44 nM. In [7], this compound displayed a maximum response (Emax) of 88%. For the same compound, the IC50 in experiment [11] was determined as 5500 nM.
On to `Cc1ncsc1-c1ccc(CNC(=O)[C@@H]2C[C@@H](O)CN2C(=O)[C@H](C)NC(=O)COCCCOCCCCOCCCOc2ccc(Nc3ncc(Br)c(NCCCN(C)C(=O)C4CCC4)n3)cc2)cc1`, for which the half-maximal degradation concentration (DC50) in experiment [3] was > 1000 nM. In experiment [7], this compound gave a maximal effect (Emax) of 34%. This compound also returned a concentration for half-maximal inhibition (IC50) in experiment [11] of 25000 nM.
In general, Kd refers to the concentration at which binding is half-saturated. A lower Kd goes with a tighter complex. `Cc1ncsc1-c1ccc(CNC(=O)[C@@H]2C[C@H](O)CN2C(=O)[C@@H](NC(=O)COCCCOCCCCOCCCOc2ccc(Nc3ncc(Br)c(NCCCN(C)C(=O)C4CCC4)n3)cc2)C(C)(C)C)cc1`: the Kd in experiment [14] worked out at 5.9 nM. Besides, in experiment [15], the outcome was inactive. Besides, the inhibition entry in experiment [16] is “Active”. Moreover, the IC50 in experiment [11] is > 100000 nM.
Take `Cc1ncsc1-c1ccc(CNC(=O)[C@@H]2C[C@@H](O)CN2C(=O)CNC(=O)COCCCOCCCCOCCCOc2ccc(Nc3ncc(Br)c(NCCCN(C)C(=O)C4CCC4)n3)cc2)cc1`: the 50% degradation concentration (DC50) in experiment [3] is > 1000 nM. The Emax in [7] is 0%. The 50% inhibitory concentration (IC50) in [11] was > 100000 nM.
As for `CCC[C@H](NC(=O)COCCCOCCCCOCCCOc1ccc(Nc2ncc(Br)c(NCCCN(C)C(=O)C3CCC3)n2)cc1)C(=O)N1C[C@H](O)C[C@H]1C(=O)NCc1ccc(-c2scnc2C)cc1`, in experiment [3], half-maximal degradation (DC50) was put at 288 nM. Also, the maximal response (Emax) in [7] is 75%. The compound also registered an IC50 in experiment [11] of 16000 nM.
On to `CC[C@H](NC(=O)COCCCOCCCCOCCCOc1ccc(Nc2ncc(Br)c(NCCCN(C)C(=O)C3CCC3)n2)cc1)C(=O)N1C[C@H](O)C[C@H]1C(=O)NCc1ccc(-c2scnc2C)cc1`, for which the half-maximal degradation concentration (DC50) in experiment [3] was determined as 864 nM. The Emax in [7] was 71%. The IC50 in experiment [11] came to 9900 nM.
Turning to `CCOc1ccc(Nc2ncc(Br)c(NCCCN(C)C(=O)C3CCC3)n2)cc1`, the dissociation constant Kd in experiment [14] is 1.3 nM. In [3], the 50% degradation concentration (DC50) was > 1000 nM. Further, the result in experiment [17] was inactive.
